An excerpt weighted towards active compounds, which were near 1.5% of everything screened.
EBI2 block: EBI2 receptor antagonists, beta-arrestin recruitment, primary screen, cell-based, luminescence, 7a,25-OHC stimulation, uHTS; 0.81% of 360,000 active; inhibition, % at 5 µM; 7a,25-OHC stimulated; in the data active = inhibition above about 38%;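 note: enzyme fragment complementation signal reports receptor beta-arrestin coupling in cells; 0% = agonist plus DMSO wells and 100% = wells without agonist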
CXCR6 inh: CXCR6 receptor inhibitors, primary screen, cell-based, beta-arrestin, luminescence, CHO-K1 PathHunter, 1536-well; inhibition, % at 20 µM; C-X-C chemokine receptor type 6 (Homo sapiens), O00574; 0.36% of 360,000 active; in the data active = inhibition above about 34%, passing the limit was not always enough;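 note: antagonist mode with CXCL16 agonist at 10 nM final; 0% = 10 nM CXCL16 with DMSO and 100% = unstimulated wells without agonist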
APJ antag: antagonists of human apelin receptor APJ, primary screen, CHO-K1 cells, beta-arrestin complementation, luminescence. P35414. inhibition, % at 20 µM. 0.32% of 330,000 active. AID 2521, 2010;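 active = inhibition above about 40% at 20 µM, limit read from the data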;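 note: cells challenged with 10 nM apelin-13 agonist together with compound; plate controls were apelin-13 plus DMSO wells for no effect and DMSO wells lacking apelin-13 for full effect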
CCR6 antag: CCR6 receptor antagonists, primary screen, cell-based, CHO-K1, luminescence, beta-arrestin, uHTS. inhibition, % at 20 µM. AID 493098, 2011. CHO-K1 CCR6 PathHunter beta-arrestin, CCL20-stimulated. 0.49% of 340,000 active. C-C chemokine receptor type 6 (Homo sapiens), P51684;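 active = compounds whose inhibition of the agonist-driven luminescence signal at 20 µM reaches about 50%, limit read from the data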;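 note: cells stimulated with CCL20 at 14 nM final; plate controls were DMSO with CCL20 for no effect and DMSO without agonist for full effect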
Target sequence (P51684 whole entry, looked up): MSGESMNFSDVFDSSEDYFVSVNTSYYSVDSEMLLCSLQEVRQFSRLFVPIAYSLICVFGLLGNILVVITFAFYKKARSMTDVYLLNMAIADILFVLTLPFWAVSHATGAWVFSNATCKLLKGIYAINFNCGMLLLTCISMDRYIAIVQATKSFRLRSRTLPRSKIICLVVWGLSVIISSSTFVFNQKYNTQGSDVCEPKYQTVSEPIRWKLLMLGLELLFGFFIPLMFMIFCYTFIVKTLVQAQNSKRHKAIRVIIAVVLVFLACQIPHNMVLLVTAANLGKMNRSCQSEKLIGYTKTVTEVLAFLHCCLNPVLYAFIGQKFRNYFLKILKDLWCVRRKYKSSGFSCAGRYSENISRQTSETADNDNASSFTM
APJ ag: agonists of human apelin receptor APJ, primary screen, CHO-K1 cells, PathHunter beta-arrestin, luminescence; P35414; 0% DMSO wells, 100% apelin; activation, % at 20 µM; 0.11% of 330,000 active;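 active = activation more than six SD over the plate average, tested at 20 µM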;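 note: 0% = DMSO alone and 100% = apelin-13 at 10 nM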
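Assay system: CHO-K1 cells stably expressing ProLink-tagged human APJ and arrestin–beta-gal acceptor. Compound dosing: 20 µM single point, 1% DMSO. Times: 16-18 h seeding, 90 min dark compound exposure, 60 min detection. Detection: beta-gal luminescence. Evaluation: APJ–arrestin association signal. Controls: negative DMSO alone, positive Apelin-13 at 10 nM.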
EBI2 conf: EBI2 antagonist hit retest, beta-arrestin, confirmation, cell-based, single concentration, luminescence, 7a,25-OHC stimulation; shares compounds with EBI2 block; 7a,25-OHC antagonism; inhibition, % at 5 µM; 29% of 2,400 active; AID 651997, 2013;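 active = inhibition of at least 50%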
EBI2 agonist: EBI2 agonist activity of antagonist hits, confirmation, counter-screen for EBI2 antagonist project, cell-based, single concentration, agonist mode, luminescence. 2,400 tested, under 10 active. activation, % at 5 µM. EBI2-expressing cells, 60 min; 0% vehicle, 100% 7α,25-dihydroxycholesterol control. shares compounds with EBI2 block. AID 652000, 2013;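 active = activation of at least 50%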
bGal cs: E. coli beta-galactosidase enzyme inhibition, confirmation, counter-screen for EBI2 antagonist project, biochemical, luminescence, single concentration | shares compounds with EBI2 block | purified beta-galactosidase, luminescent Galacton Star, 15 min | inhibition, % at 5 µM | 1% of 2,400 active | AID 652176, 2013;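 active = replicate-average signal at least 3 plate SD below neutral wells, shown as high inhibition, flagging enzyme-inhibiting false positives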;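 note: 0% = DMSO wells with enzyme and 100% = wells lacking enzyme; higher means stronger loss of beta-gal luminescence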
An asterisk follows results filed as active; . = no result given.

SMILES | EBI2 block | CXCR6 inh | APJ antag | CCR6 antag | APJ ag | EBI2 conf | EBI2 agonist | bGal cs
COc1ccc(NC(=O)CSc2ccccn2)cc1OC | -4 | -2 | 2 | -10 | 0 | . | . | .
O=C(NCc1ccc(Cl)cc1)C1CCN(S(=O)(=O)c2ccccc2)CC1 | 65* | -1 | -14 | -3 | -1 | 37 | 0 | 5
Cc1ccc(NC(=O)CN2C(=O)NC3(CCCCC3C)C2=O)cc1S(=O)(=O)N1CCCCC1 (centres undefined) | 4 | -6 | -21 | 4 | -2 | . | . | .
CCOC(=O)CN(C(=O)Cn1nnc(-c2ccc(OC)cc2)n1)C(C(=O)NC1CCCC1)c1ccc(F)cc1 (centres undefined) | 75* | -6 | 16 | 1 | -4 | 44 | 1 | 5
Cc1ccc(NC(=S)N/N=C/c2cccn2Cc2ccccc2F)cc1 | -6 | 15 | 7 | 27 | -5 | . | . | .

Source: PubChem BioAssay (Sanford-Burnham Center for Chemical Genomics)
